Assay results from ChEMBL document CHEMBL5113533 (J Med Chem, 2022).
Activity calls are given as the source filed them. The calls are words filed in the database; no cut-off is given here.

What was measured:
[1] = target: MAP kinase-activated protein kinase 2 (Homo sapiens) (UniProt P49137); experiment: Inhibition of MK2 in Escherichia coli -stimulated human THP-1 cells assessed as reduction in p38alpha MAPK phosphorylation at 1 uM pretreated for 1 hr followed by Escherichia coli stimulation and measured up to 15 mins by western blot analysis; type: cell-based; details: time 1.15 hrs
THP-1 [2] = experiment: Antiinflammatory activity against Escherichia coli induced human THP-1 cells assessed as reduction in proinflammatory phenotype at 1 uM for 1 hr followed by Escherichia coli stimulation and measured upto 24 hrs by MALDI-TOF MS analysis; type: functional, cell-based
In short: (§1)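 THP-1 cells pre-treated with compound for 1 h, then infected with live E. coli (MOI 2), spun 500g 5 min, left 15 or 30 min for uptake, then 100 μg/mL gentamicin for 1 h and 20 μg/mL gentamicin thereafter, up to 24 h. Pellets frozen on dry ice, thawed, washed in 100 mM Tris–HCl pH 7.5 at 4 °C, and read by MALDI-TOF MS as the normalized m/z 4964/4632 ratio.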

[3] = target: Mitogen-activated protein kinase 14 (Homo sapiens) (UniProt Q16539); experiment: Binding affinity to P38alpha (unknown origin) measured at 0.05 to 333.33 nM after 600 secs by SPR analysis; details: dose 0.05-333.33 nM, time 600.0 sec
In short: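 Biotinylated avidin-p38α was captured on a streptavidin chip from 50 μg/mL, reaching about 7719 RU. A 10-point series (0.05–333.33 nM) ran multicycle at 2 °C against a control surface: 90 s injection at 30 μL/min, then 600 s dissociation.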

THP-1 [4] = experiment: Antiinflammatory activity against LPS-stimulated human THP-1 cells assessed as TNF-alpha secretion pretreated for 1 hr followed by LPS stimulation and measured upto 24 hrs by ELISA analysis; type: functional, cell-based
In short: (§2)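 THP-1 cells pre-treated with compound for 1 h (5 μM or 1 μM, depending on the compound), then stimulated with 100 ng/mL LPS. Culture supernatant was taken at 24 h, and TNF-α, IL-6 or IL-1β was measured by sandwich ELISA at 450 nm with 540 nm correction; four biological replicates.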

[5] = target: Mitogen-activated protein kinase 14 (Homo sapiens) (UniProt Q16539); details: THP-1, dose 5.0 µM, time 1.15 hrs
THP-1 [6] = experiment: Antiinflammatory activity against Escherichia coli induced human THP-1 cells assessed as reduction in proinflammatory phenotype at 5 uM for 1 hr followed by Escherichia coli stimulation and measured upto 24 hrs by MALDI-TOF MS analysis; type: functional, cell-based; in short: as §1
THP-1 [7] = experiment: Inhibition of human Escherichia coli stimulated monocyte activation in human THP-1 cells assessed as suppression of CD11c expression level at 5 uM pretreated for 1 hr and measured up to 24 hrs by flow cytometric analysis; type: functional, cell-based
THP-1 [8] = experiment: Inhibition of human Escherichia coli stimulated monocyte activation in human THP-1 cells assessed as decrease in CD44 expression level at 5 uM pretreated for 1 hr and measured up to 24 hrs; type: functional, cell-based
THP-1 [9] = experiment: Inhibition of human Escherichia coli stimulated monocyte activation in human THP-1 cells assessed as increase in Filamin-B expression level at 5 uM pretreated for 1 hr and measured up to 24 hrs; type: functional, cell-based
In short: (§3)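 THP-1 cells pre-treated 1 h with 5 μM compound, then live E. coli up to 24 h. Label-free quantitative proteomics: S-Trap digestion (TCEP reduction, N-ethylmaleimide alkylation, trypsin 2 h at 47 °C), Orbitrap LC–MS/MS with a 180 min gradient. Changes called at FDR <0.05 and 1.5-fold.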

THP-1 [10] = experiment: Inhibition of cell adhesion in human Escherichia coli stimulated-THP-1 cells by crystal violet staining based assay; type: functional
In short: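 E. coli-stimulated THP-1 cells washed twice with PBS, fixed 15 min in 4% paraformaldehyde, stained 10 min with 5 mg/mL crystal violet, lysed 30 min in 2% SDS. Absorbance read at 550 nm; four biological replicates.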

OCI-AML2 [11] = experiment: Inhibition of MK2 in Escherichia coli-stimulated human OCI-AML2 cells assessed as reduction inMK2 phosphorylation pretreated for 1 hr followed by Escherichia coli stimulation and measured up to 15 mins by western blot analysis; type: cell-based; details: time 1.15 hrs
THP-1 [12] = experiment: Inhibition of P38 MAPK pathway in Escherichia coli-stimulated human THP-1 cells assessed as reduction in IL-6 expression at 5 uM pretreated for 1 hr followed by Escherichia coli stimulation and measured up to 24 hrs by ELISA analysis
In short: (§4)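 THP-1 cells pre-treated 1 h with 5 μM compound, then infected with live E. coli (MOI 2), followed by gentamicin killing of extracellular bacteria. TNF-α, IL-6 or IL-1β in supernatant measured by ELISA at 24 h, absorbance at 450 nm with 540 nm correction.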

[13] = system: Acute myeloid leukemic cell; experiment: Antiinflammatory activity against LPS-stimulated patient derived primary AML cells assessed reduction in TNFalpha level measured at 24 hrs by ELISA analysis; type: functional, cell-based; details: Homo sapiens
In short: (§5)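 CD14+ monocytes from healthy-donor blood (Lymphoprep, then pan-monocyte isolation) or patient AML cells (cultured in IMDM with 20% FBS, IL-3 and SCF). Cells pre-treated 1 h with 5 μM or 1 μM compound, then 100 ng/mL LPS; TNF-α in supernatant measured by ELISA at 24 h. Four (monocytes) or two (AML) biological replicates, error shown as SD.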

THP-1 [14] = experiment: Inhibition of human Escherichia coli stimulated monocyte activation in human THP-1 cells assessed as suppression of CD14 expression level at 5 uM pretreated for 1 hr and measured up to 24 hrs; type: functional, cell-based
[15] = target: MAP kinase-activated protein kinase 2 (Homo sapiens) (UniProt P49137); experiment: Inhibition of MK2 in Escherichia coli -stimulated human THP-1 cells assessed as reduction in p38alpha MAPK phosphorylation at 5 uM pretreated for 1 hr followed by Escherichia coli stimulation and measured up to 15 mins by western blot analysis; type: cell-based; details: time 1.15 hrs
THP-1 [16] = experiment: Antiinflammatory activity against LPS-stimulated human THP-1 cells assessed as reduction in IL-1beta level pretreated for 1 hr followed by LPS stimulation and measured upto 24 hrs by ELISA analysis; type: functional, cell-based; in short: as §2
THP-1 [17] = experiment: Inhibition of human Escherichia coli stimulated monocyte activation in human THP-1 cells assessed as decrease in CD14 expression level at 5 uM pretreated for 1 hr and measured up to 24 hrs; type: functional, cell-based
THP-1 [18] = experiment: Inhibition of human Escherichia coli stimulated monocyte activation in human THP-1 cells assessed as decrease in MMP9 expression level at 5 uM pretreated for 1 hr and measured up to 24 hrs; type: functional, cell-based; in short: as §3
THP-1 [19] = experiment: Inhibition of human Escherichia coli stimulated monocyte activation in human THP-1 cells assessed as suppression of CD49a expression level at 5 uM pretreated for 1 hr and measured up to 24 hrs by flow cytometric analysis; type: functional, cell-based
OCI-AML2 [20] = experiment: Antiinflammatory activity against Escherichia coli-stimulated human OCI-AML2 cells assessed reduction in IL-1beta level measured at 24 hrs by ELISA analysis; type: functional, cell-based
In short: (§6)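 OCI-AML2 cells stimulated with live E. coli (MOI 2, gentamicin protection). TNF-α, IL-6 and IL-1β in culture supernatant measured by ELISA at 24 h post-treatment, 450 nm with 540 nm correction, four biological replicates.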

[21] = target: Mitogen-activated protein kinase 14 (Homo sapiens) (UniProt Q16539); details: THP-1, dose 5.0 µM, time 1.15 hrs; remark: listed apart in the source
THP-1 [22] = experiment: Antiinflammatory activity against LPS-stimulated human THP-1 cells assessed as reduction in TNFalpha level pretreated for 1 hr followed by LPS stimulation and measured upto 24 hrs by ELISA analysis; type: functional, cell-based; in short: as §2
THP-1 [23] = experiment: Inhibition of human Escherichia coli stimulated monocyte activation in human THP-1 cells assessed as suppression of CD54 expression level at 5 uM pretreated for 1 hr and measured up to 24 hrs by flow cytometric analysis; type: functional, cell-based
THP-1 [24] = experiment: Inhibition of P38 MAPK pathway in Escherichia coli-stimulated human THP-1 cells assessed as reduction in TNFalpha expression at 5 uM pretreated for 1 hr followed by Escherichia coli stimulation and measured up to 24 hrs by ELISA analysis; in short: as §4
Monocyte = experiment: Antiinflammatory activity against LPS-stimulated human primary monocyte cells assessed reduction in TNFalpha level measured at 24 hrs by ELISA analysis; type: functional, cell-based; in short: as §5
THP-1 [25] = experiment: Inhibition of human Escherichia coli stimulated monocyte activation in human THP-1 cells assessed as […] of CD44 expression level at 5 uM pretreated for 1 hr and measured up to 24 hrs; type: functional, cell-based
THP-1 [26] = experiment: Inhibition of human Escherichia coli stimulated monocyte activation in human THP-1 cells assessed as increase in ROCK1 expression level at 5 uM pretreated for 1 hr and measured up to 24 hrs; type: functional, cell-based; in short: as §3
OCI-AML2 [27] = experiment: Antiinflammatory activity against Escherichia coli-stimulated human OCI-AML2 cells assessed reduction in IL-6 level measured at 24 hrs by ELISA analysis; type: functional, cell-based; in short: as §6
THP-1 [28] = experiment: Inhibition of human Escherichia coli stimulated monocyte activation in human THP-1 cells assessed as decrease in IL-1beta expression level at 5 uM pretreated for 1 hr and measured up to 24 hrs; type: functional, cell-based; in short: as §3
THP-1 [29] = experiment: Inhibition of human Escherichia coli stimulated monocyte activation in human THP-1 cells assessed as decrease in ICAM-1 expression level at 5 uM pretreated for 1 hr and measured up to 24 hrs; type: functional, cell-based
NCI-H929 = experiment: Inhibition of MK2 in Escherichia coli-stimulated human NCI-H929 cells assessed as reduction in MK2 phosphorylation pretreated for 1 hr followed by Escherichia coli stimulation and measured up to 15 mins by western blot analysis; type: cell-based; details: time 1.15 hrs
OCI-AML2 [30] = experiment: Antiinflammatory activity against Escherichia coli-stimulated human OCI-AML2 cells assessed reduction in TNFalpha level measured at 24 hrs by ELISA analysis; type: functional, cell-based; in short: as §6
THP-1 [31] = experiment: Inhibition of human Escherichia coli stimulated monocyte activation in human THP-1 cells assessed as upregulation of MMP9 expression level at 5 uM pretreated for 1 hr and measured up to 24 hrs; type: functional, cell-based; in short: as §3
THP-1 [32] = experiment: Inhibition of human Escherichia coli stimulated monocyte activation in human THP-1 cells assessed as decrease in TLR2 expression level at 5 uM pretreated for 1 hr and measured up to 24 hrs; type: functional, cell-based; in short: as §3
THP-1 [33] = experiment: Antiinflammatory activity against LPS-stimulated human THP-1 cells assessed as reduction in IL-6 level pretreated for 1 hr followed by LPS stimulation and measured upto 24 hrs by ELISA analysis; type: functional, cell-based; in short: as §2
THP-1 [34] = experiment: Inhibition of P38 MAPK pathway in Escherichia coli-stimulated human THP-1 cells assessed as reduction in IL-1beta expression at 5 uM pretreated for 1 hr followed by Escherichia coli stimulation and measured upto 24 hrs by ELISA analysis; in short: as §4
THP-1 [35] = experiment: Antiinflammatory activity against LPS-stimulated human THP-1 cells assessed as disappearance inflammatory phenotype at 5 uM pretreated for 1 hr followed by LPS stimulation and measured upto 24 hrs by ELISA analysis; type: functional, cell-based

Mitogen-activated protein kinase 14 (Homo sapiens), sequence (Q16539 whole entry): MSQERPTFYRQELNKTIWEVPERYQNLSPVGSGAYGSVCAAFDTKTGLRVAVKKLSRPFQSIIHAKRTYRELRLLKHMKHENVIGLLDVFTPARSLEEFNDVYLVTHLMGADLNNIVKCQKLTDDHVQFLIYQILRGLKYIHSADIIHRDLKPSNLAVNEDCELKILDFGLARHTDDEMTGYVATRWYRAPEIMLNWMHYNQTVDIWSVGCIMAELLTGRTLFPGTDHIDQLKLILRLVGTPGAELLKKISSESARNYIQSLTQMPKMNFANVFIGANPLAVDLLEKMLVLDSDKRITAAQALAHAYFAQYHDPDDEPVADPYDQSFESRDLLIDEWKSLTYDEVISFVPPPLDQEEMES
MAP kinase-activated protein kinase 2 (Homo sapiens), sequence (P49137 whole entry, looked up): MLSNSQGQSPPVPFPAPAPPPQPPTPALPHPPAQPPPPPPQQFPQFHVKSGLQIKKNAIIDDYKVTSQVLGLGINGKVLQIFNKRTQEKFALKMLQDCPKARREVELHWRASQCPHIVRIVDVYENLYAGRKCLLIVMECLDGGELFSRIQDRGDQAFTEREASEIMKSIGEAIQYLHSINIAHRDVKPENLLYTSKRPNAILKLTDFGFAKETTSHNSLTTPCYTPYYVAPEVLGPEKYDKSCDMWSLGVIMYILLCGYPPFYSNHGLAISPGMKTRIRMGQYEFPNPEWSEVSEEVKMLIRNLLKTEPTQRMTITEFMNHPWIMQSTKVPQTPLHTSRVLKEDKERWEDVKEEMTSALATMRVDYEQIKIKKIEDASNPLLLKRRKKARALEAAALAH

Cc1c(F)cc(C(=O)NC2CC2)cc1-c1ccc(C(=O)NCC(C)(C)C)cn1
inhibition [1]: Active | Activity (THP-1 [2]): Active

Cc1ccc(C(=O)Nc2ccc(CN3CCN(C)CC3)c(C(F)(F)F)c2)cc1C#Cc1cnc2cccnn12
Activity [3]: Active

Cc1cn(-c2cc(NC(=O)c3ccc(C)c(Nc4nccc(-c5cccnc5)n4)c3)cc(C(F)(F)F)c2)cn1 [NILOTINIB]
IC50 (THP-1 [4]): 0.4 µM | Tm [5]: 60.7 °C | Activity (THP-1 [6]): Active | inhibition (THP-1 [7]): Active | inhibition (THP-1 [8]): Active | inhibition (THP-1 [9]): Active | inhibition (THP-1 [10]): Active | inhibition (OCI-AML2 [11]): Active | inhibition (THP-1 [12]): Active | Activity [13]: Active | inhibition (THP-1 [14]): Active | inhibition [15]: Active | Activity (THP-1 [16]): Active | inhibition (THP-1 [17]): Active | inhibition (THP-1 [18]): Active | inhibition (THP-1 [19]): Active | Activity (OCI-AML2 [20]): Active | Tm [21]: 55.1 °C | Activity (THP-1 [22]): Active | inhibition (THP-1 [23]): Active | inhibition (THP-1 [24]): Active | Activity (Monocyte): Active | inhibition (THP-1 [25]): Active | Activity [3]: Active | inhibition (THP-1 [26]): Active | Activity (OCI-AML2 [27]): Active | inhibition (THP-1 [28]): Active | inhibition (THP-1 [29]): Active | inhibition (NCI-H929): Active | Activity (OCI-AML2 [30]): Active | inhibition (THP-1 [31]): Active | inhibition (THP-1 [32]): Active | Activity (THP-1 [33]): Active | inhibition (THP-1 [34]): Active | Activity (THP-1 [35]): Active
